Activity calls are given as the source filed them. The calls are words filed in the database; no cut-off is given here.
What was measured:
Trypanosoma cruzi [1] = test: Antitrypanosomal activity against Trypanosoma cruzi Arequipa epimastigote forms incubated for 72 hrs by hemocytometry; assay type: functional, organism-based
How it was run: (§1)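 Epimastigotes grown in MTL medium with 10% inactivated FBS at 28 °C. Compounds were dissolved in DMSO (0.01% v/v) and added at 0.1–100 µM for 72 h. Parasites were counted in a Neubauer chamber. IC50 (50% growth inhibition) was derived by linear regression of Kc values. Values are averages of four determinations.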

Trypanosoma cruzi [2] = test: Antitrypanosomal activity against Trypanosoma cruzi SN3 amastigote forms infected in African green monkey Vero cells incubated for 72 hrs by Giemsa staining based micrscopy; assay type: functional, organism-based
How it was run: (§2)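 Vero cells (RPMI, 10% inactivated FBS, 37 °C, 5% CO2) were seeded at 1×10^4/well on coverslips and cultured 2 days. They were infected 24 h with metacyclic forms at 10:1. After washing off free parasites, drugs were added at 0.1–100 µM for 72 h. Slides were methanol-fixed and Giemsa-stained; amastigotes were counted in 200 host cells versus untreated. IC50 was calculated.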

Trypanosoma cruzi [3] = test: Antitrypanosomal activity against Trypanosoma cruzi Arequipa trypomastigote froms infected in mouse blood incubated for 24 hrs by Neubauer chamber based assay; assay type: functional, organism-based
How it was run: (§3)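 Mouse blood taken at peak parasitemia (day 7) was diluted with uninfected blood to 4×10^6 trypomastigotes/mL, then 1:2 in RPMI 1640. Drugs from DMSO stocks were added at 1, 10, 25, 50 and 100 µM and incubated 24 h at 4–8 °C. Parasites were counted in a Neubauer chamber in triplicate. IC50 was calculated versus control.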

Trypanosoma cruzi [4] = test: Antitrypanosomal activity against Trypanosoma cruzi SN3 epimastigote forms incubated for 72 hrs by hemocytometry; assay type: functional, organism-based; settings: SN3, 72 h; how it was run: as §1
Trypanosoma cruzi [5] = test: Antitrypanosomal activity against Trypanosoma cruzi Tulahuen trypomastigote froms infected in mouse blood incubated for 24 hrs by Neubauer chamber based assay; assay type: functional, organism-based; how it was run: as §3
Trypanosoma cruzi [6] = test: Antitrypanosomal activity against Trypanosoma cruzi Arequipa amastigote forms infected in African green monkey Vero cells incubated for 72 hrs by Giemsa staining based micrscopy; assay type: functional, organism-based; how it was run: as §2
Trypanosoma cruzi [7] = test: Antitrypanosomal activity against Trypanosoma cruzi SN3 trypomastigote froms infected in mouse blood incubated for 24 hrs by Neubauer chamber based assay; assay type: functional, organism-based; how it was run: as §3
Vero = test: Cytotoxicity in African green monkey Vero cells incubated for 72 hrs; assay type: cell-based; settings: Chlorocebus sabaeus
Trypanosoma cruzi [8] = test: Antitrypanosomal activity against Trypanosoma cruzi Tulahuen epimastigote forms incubated for 72 hrs by hemocytometry; assay type: functional, organism-based; how it was run: as §1
Trypanosoma cruzi [9] = test: Antitrypanosomal activity against Trypanosoma cruzi Tulahuen amastigote forms infected in African green monkey Vero cells incubated for 72 hrs by Giemsa staining based micrscopy; assay type: functional, organism-based; how it was run: as §2
[10] = Selectivity index, ratio of IC50 for cytotoxicity in African green monkey Vero cells to IC50 for antitrypanosomal activity against Trypanosoma cruzi […] amastigote forms; assay type: toxicity, cell-based; settings: read-out: Ratio IC50
[11] = Selectivity index, ratio of IC50 for cytotoxicity in African green monkey Vero cells to IC50 for antitrypanosomal activity against Trypanosoma cruzi […] epimastigote forms
Trypanosoma cruzi [12] = test: Antitrypanosomal activity against Trypanosoma cruzi Arequipa trypomastigotes infected in BALB/c mouse assessed as reduction in parasitemia measured during acute phase (days 0 to 40 post infection) at 50 to 100 mg/kg, po dosed on alternating days (7 to 15 days post infection); assay type: functional, organism-based; settings: dose 50-100 mg/kg
How it was run: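 Female BALB/c mice (8–10 weeks, 25–30 g; groups of six) were infected i.p. with 5×10^5 Arequipa blood trypomastigotes. Dosing was oral, 50 or 100 mg/kg/day, on 5 alternating days (days 7–15 pi), alongside untreated and reference-drug groups. Parasitemia was counted in 5 µL mandibular-vein blood by Neubauer chamber through day 40 pi. Data are means ± SD of six mice.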

Trypanosoma cruzi [13] = test: (§4) Antitrypanosomal activity against Trypanosoma cruzi Arequipa trypomastigotes infected in BALB/c mouse assessed as reduction in parasitemia level in esophagus measured during acute phase (days 0 to 40 post infection) at 100 mg/kg, po dosed on alternating days (7 to 15 days post infection) by PCR analysis; assay type: functional, organism-based
Trypanosoma cruzi [14] = test: as §4, with “adipose tissue” for “esophagus”; assay type: functional, organism-based
Trypanosoma cruzi [15] = test: Antitrypanosomal activity against Trypanosoma cruzi infected in African green monkey Vero cells assessed as reduction in number of trypomastigotes measured up to 10 days by Giemsa staining based hemocytometry; assay type: functional; settings: time day <=10
How it was run: (§5)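 Vero cells infected with metacyclic forms (10:1) were exposed to one concentration per compound immediately after infection for 12 h at 37 °C, 5% CO2. After washing, cultures were kept 10 days with fresh medium every 48 h. Every 48 h, % infected cells and amastigotes per infected cell (200 Giemsa-stained cells) and medium trypomastigotes (Neubauer) were scored. Means of three experiments.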

Trypanosoma cruzi [16] = test: Inhibition of Trypanosoma cruzi Arequipa Fe-SOD at 50 uM by NBT dye based spectrophotometry
How it was run: (§6)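 Fe-SOD source: Arequipa epimastigote homogenate (STE buffer pH 7.8, sonication, centrifugation, supernatant; protein by Bradford); CuZn-SOD was commercial human erythrocyte enzyme. Activity was measured as NBT reduction by superoxide in 50 mM potassium phosphate pH 7.8, with compounds at 5 concentrations (1–100 µM). A560 was read before and after 10 min under lamp light with stirring. Three rate determinations; Newman–Keuls test.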

Trypanosoma cruzi [17] = test: Antitrypanosomal activity against Trypanosoma cruzi infected in African green monkey Vero cells assessed as reduction in infection rate measured up to 10 days by Giemsa staining based hemocytometry; assay type: functional; settings: time day <=10; how it was run: as §5
Trypanosoma cruzi [18] = test: as §4, with “muscle” for “esophagus”; assay type: functional, organism-based
Trypanosoma cruzi [19] = test: as §4, with “stomach” for “esophagus”; assay type: functional, organism-based
Trypanosoma cruzi [20] = test: Antitrypanosomal activity against Trypanosoma cruzi Arequipa trypomastigotes infected in BALB/c mouse assessed as reduction in splenomegaly by measuring weight percent of spleens […] at 100 mg/kg, po dosed on alternating days (7 to 15 days post infection) by PCR analysis (reference value: 1.603%); assay type: functional
[21] = biological target: T1, Superoxide dismutase [Cu-Zn] (Homo sapiens, UniProt P00441); test: Inhibition of human erythrocyte CuZn-SOD by NBT dye based spectrophotometry; how it was run: as §6
T1 sequence (P00441 whole entry): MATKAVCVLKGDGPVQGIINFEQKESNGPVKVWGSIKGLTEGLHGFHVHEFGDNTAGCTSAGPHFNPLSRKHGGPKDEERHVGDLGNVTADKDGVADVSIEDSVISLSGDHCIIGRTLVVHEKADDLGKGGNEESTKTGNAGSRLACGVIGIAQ

Trypanosoma cruzi [22] = test: as §4, with “bone marrow” for “esophagus”; assay type: functional, organism-based
Trypanosoma cruzi [23] = test: (§7) Antitrypanosomal activity against Trypanosoma cruzi Arequipa trypomastigotes infected in BALB/c mouse assessed as reduction in parasitemia level in heart measured during acute phase (days 0 to 40 post infection) at 100 mg/kg, po dosed on alternating days (7 to 15 days post infection) by PCR analysis; assay type: functional, organism-based
Trypanosoma cruzi [24] = test: Antitrypanosomal activity against Trypanosoma cruzi Arequipa trypomastigotes infected in BALB/c mouse assessed as parasitemia re-activation level measured during chronic phase ( day 90 post infection) at 100 mg/kg, po dosed on alternating days (7 to 15 days post infection) relative to acute phase infection (reference value: […]%); assay type: functional
Trypanosoma cruzi [25] = test: Antitrypanosomal activity against Trypanosoma cruzi Arequipa trypomastigotes infected in BALB/c mouse assessed as reduction in parasitemia level in brain measured during acute phase (days 0 to 40 post infection) at 100 mg/kg, po dosed on alternating days (7 to 15 days post infection) by PCR analysis; assay type: functional, organism-based
Trypanosoma cruzi [26] = test: Antitrypanosomal activity against Trypanosoma cruzi Arequipa trypomastigotes infected in BALB/c mouse assessed as reduction in mouse mortality measured during acute phase (days 0 to 40 post infection) at 50 to 100 mg/kg, po dosed on alternating days (7 to 15 days post infection); assay type: functional, organism-based; settings: dose 50-100 mg/kg
[27] = biological target: T1, Superoxide dismutase [Cu-Zn]; test: Inhibition of human erythrocyte CuZn-SOD at 50 uM by NBT dye based spectrophotometry; how it was run: as §6
Trypanosoma cruzi [28] = test: Antitrypanosomal activity against Trypanosoma cruzi Arequipa trypomastigotes infected in BALB/c mouse assessed as reduction in parasitemia level in lung measured during acute phase (days 0 to 40 post infection) at 100 mg/kg, po dosed on alternating days (7 to 15 days post infection) by PCR analysis; assay type: functional, organism-based
Trypanosoma cruzi [29] = test: Antitrypanosomal activity against Trypanosoma cruzi Arequipa trypomastigotes infected in BALB/c mouse assessed as reduction in splenomegaly by measuring weight percent of spleens […] at 50 mg/kg, po dosed on alternating days (7 to 15 days post infection) by PCR analysis (reference value: 1.603%); assay type: functional; design: scale not given: the % may be the effect or the level left
[30] = Inhibition of Trypanosoma cruzi Arequipa Fe-SOD by NBT dye based spectrophotometry; how it was run: as §6
Trypanosoma cruzi [31] = test: Antitrypanosomal activity against Trypanosoma cruzi infected in African green monkey Vero cells assessed as reduction in number of amastigotes per infected cell measured up to 10 days by Giemsa staining based hemocytometry; assay type: functional; settings: time day <=10; how it was run: as §5
Trypanosoma cruzi [32] = test: as §7, with “infection) at 50 to 100 mg/kg,” for “infection) at 100 mg/kg,”; assay type: functional, organism-based; settings: dose 50-100 mg/kg
[33] = biological target: T1, Superoxide dismutase [Cu-Zn]; test: Inhibition of human erythrocyte CuZn-SOD at 100 uM by NBT dye based spectrophotometry; how it was run: as §6
Trypanosoma cruzi [34] = test: Inhibition of Trypanosoma cruzi Arequipa Fe-SOD at <50 uM by NBT dye based spectrophotometry; settings: dose microM <50; how it was run: as §6

| IC50 (Trypanosoma cruzi [1]) | IC50 (Trypanosoma cruzi [2]) | IC50 (Trypanosoma cruzi [3]) | IC50 (Trypanosoma cruzi [4]) | IC50 (Trypanosoma cruzi [5]) | IC50 (Trypanosoma cruzi [6]) | IC50 (Trypanosoma cruzi [7]) | IC50 (Trypanosoma cruzi [8]) | IC50 (Trypanosoma cruzi [9]) | Compound | IC50 (Vero) | Activity (Trypanosoma cruzi [12]) | Activity (Trypanosoma cruzi [13]) | Activity (Trypanosoma cruzi [14]) | inhibition (INH) (Trypanosoma cruzi [15]) | inhibition (INH) (Trypanosoma cruzi [17]) | Activity (Trypanosoma cruzi [18]) | Activity (Trypanosoma cruzi [19]) | Spleen weight percent (Trypanosoma cruzi [20]) | Activity (Trypanosoma cruzi [22]) | Activity (Trypanosoma cruzi [23]) | further results |
| --- | --- | --- | --- | --- | --- | --- | --- | --- | --- | --- | --- | --- | --- | --- | --- | --- | --- | --- | --- | --- | --- |
| 28 µM | 5.7 µM | 26.8 µM | 12.8 µM | 22.3 µM | 18.6 µM | 4.6 µM | 28 µM | 20.2 µM | O=C(CCN1CCN(c2cccc(C(F)(F)F)c2)CC1)c1ccsc1 | 4.8 µM |  |  |  |  |  |  |  |  |  |  | selectivity ratio [10]: 1; selectivity ratio [11]: 1 |
| 77.7 µM | 20.7 µM | 35.9 µM | 41.4 µM | 0.5 µM | 11.7 µM | 18.6 µM | 35.5 µM | 19.8 µM | O=C(CCN1CCN(c2ccc([N+](=O)[O-])cc2)CC1)c1csc2ccccc12 | 1710 µM | Active | Active | Active | 59% | 59% | Active | Active | 0.729% | Active | Active | inhibition (Trypanosoma cruzi [16]): 100%; IC50 [21]: 46.6 µM; Activity (Trypanosoma cruzi [24]): 0%; Activity (Trypanosoma cruzi [25]): Active; Activity (Trypanosoma cruzi [26]): Active; inhibition [27]: 100%; Activity (Trypanosoma cruzi [28]): Active; Activity (Trypanosoma cruzi [29]): 1.174%; IC50 [30]: 7.8 µM; inhibition (INH) (Trypanosoma cruzi [31]): 45%; Activity (Trypanosoma cruzi [32]): Active |
| 26 µM | 72.9 µM | 20.3 µM | 179 µM | 2.5 µM | 10.8 µM | 33 µM | 50.3 µM | 22.8 µM | O=C(CCN1CCN(c2ccc([N+](=O)[O-])cc2C(F)(F)F)CC1)c1csc2ccccc12 | 2850 µM | Active | Active | Active | 64% | 76% | Active | Active | 0.892% | Active | Active | inhibition [33]: inactive; inhibition (Trypanosoma cruzi [34]): 100%; Activity (Trypanosoma cruzi [24]): 0%; Activity (Trypanosoma cruzi [25]): Active; Activity (Trypanosoma cruzi [26]): Active; Activity (Trypanosoma cruzi [28]): Active; Activity (Trypanosoma cruzi [29]): 1.171%; IC50 [30]: 71.1 µM; inhibition (INH) (Trypanosoma cruzi [31]): 74%; Activity (Trypanosoma cruzi [32]): Active |

Source: ChEMBL document CHEMBL4680103, “In Vitro and in Vivo Anti-Trypanosoma cruzi Activity of New Arylamine Mannich Base-Type Derivatives” (J Med Chem, 2016)
